Bioassay records: PubChem BioAssay, Johns Hopkins Ion Channel Center
KCNQ1 inh – human KCNQ1 channel inhibition | CHO-K1 KCNQ1, FluxOR thallium flux fluorescence; hits give high values | B-score at 10 µM | 310,000 tested, 1.3% active | AID 2642;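 active = compounds whose thallium flux B-score, printed positive for inhibition, exceeds three library SD while starting fluorescence stays within three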;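 note: channel opened by potassium depolarization with thallium stimulus after 20 min compound exposure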
hERG rescue – shields human hERG channel from block by proarrhythmic agents; Q12809; CHO-hERG, FluxOR thallium flux, dofetilide IC70 present; activation (rescue from dofetilide block), less the hit threshold, % at 10 µM; 310,000 tested, 0.51% active; AID 1511;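 active = activation above the mean of controls blocked by dofetilide plus 5 SD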;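 note: thallium influx through hERG after potassium depolarization seen as dye fluorescence rise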
KCNK3 inh – human KCNK3 channel inhibition, primary screen; CHO-KCNK3 thallium flux, FluxOR fluorescence; hits give low values; B-score at 10 µM; 340,000 tested, 0.84% active;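 active = B-score under library mean minus 4 SD, starting fluorescence ratio at most library mean plus 5 SD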;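 note: more negative B-score means stronger inhibition of thallium flux through KCNK3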
Target sequence (O14649 whole entry, looked up): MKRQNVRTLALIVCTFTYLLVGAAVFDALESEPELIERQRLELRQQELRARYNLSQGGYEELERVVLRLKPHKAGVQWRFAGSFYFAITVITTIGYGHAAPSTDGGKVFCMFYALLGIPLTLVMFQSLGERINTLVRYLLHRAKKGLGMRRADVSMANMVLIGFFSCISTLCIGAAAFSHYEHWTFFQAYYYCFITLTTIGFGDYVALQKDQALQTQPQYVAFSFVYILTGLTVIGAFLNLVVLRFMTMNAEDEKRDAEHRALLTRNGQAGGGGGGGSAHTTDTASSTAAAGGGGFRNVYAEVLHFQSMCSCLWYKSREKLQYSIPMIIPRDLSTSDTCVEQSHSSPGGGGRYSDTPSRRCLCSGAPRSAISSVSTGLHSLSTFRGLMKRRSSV
Kir21 inh – Kir2.1 (mouse) channel inhibition | P35561 | HEK293-Kir2.1, FluxOR thallium flux fluorescence; hits give low values | B-score at 10 µM | 310,000 tested, 0.85% active | AID 1672;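 active = fluorescence ratio B-score at or below minus 3 SD of library scores, with starting-brightness B-score within 2 SD, cut at about -4.2 in these data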;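 note: channel flux triggered by added potassium and thallium sulfate stimulus; B-score of peak minus minimum fluorescence over baseline after thallium stimulus; more negative B-score means stronger Kir2.1 block with less thallium influx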
KCNQ1 act – human KCNQ1 channel potentiation or activation; CHO-K1 KCNQ1, thallium flux FluxOR fluorescence; hits give high values; B-score at 10 µM; 310,000 tested, 0.35% active; AID 2648;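 active = fluorescence ratio B-score, a plate-corrected score, at least three library SD, with initial intensity B-score within 5 SD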
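System: Stable KCNQ1 CHO-K1 line | Incubation: 90 min dye loading and 20 min compound exposure, both at room temperature | Measure: Ratio B score | Medium: Assay buffer for compound exposure, DMSO matched across wells | Compound dosing: Single-concentration screen | Probe or stimulus: K+/Tl+ depolarizing stimulus | Measured by: Kinetic FluxOR fluorescence, 10 s baseline plus 110 s post-stimulus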
KCNK9 inh – human KCNK9 channel inhibition. 310,000 tested, 1.2% active. Q9NPC2. AID 488922. B-score at 10 µM. HEK293 KCNK9, FluxOR thallium flux fluorescence; hits give low values;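 active = ratio B-score over 3 SD below the library mean, with starting fluorescence within 5 SD of its mean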;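 note: negative B-score means less thallium flux so channel inhibition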
Target sequence (Q9NPC2 whole entry, looked up): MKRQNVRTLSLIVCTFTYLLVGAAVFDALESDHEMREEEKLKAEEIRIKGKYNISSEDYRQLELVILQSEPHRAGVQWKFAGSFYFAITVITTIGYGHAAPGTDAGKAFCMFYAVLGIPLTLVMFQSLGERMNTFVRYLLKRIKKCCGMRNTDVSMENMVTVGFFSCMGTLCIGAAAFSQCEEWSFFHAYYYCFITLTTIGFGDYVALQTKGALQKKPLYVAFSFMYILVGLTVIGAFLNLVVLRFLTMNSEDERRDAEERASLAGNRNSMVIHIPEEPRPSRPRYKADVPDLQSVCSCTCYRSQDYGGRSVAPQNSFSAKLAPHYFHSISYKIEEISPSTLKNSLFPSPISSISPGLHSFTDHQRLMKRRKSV
KCNQ1 inh valid – human KCNQ1 channel inhibition, validation assay; shares compounds with KCNQ1 inh; KCNQ1 cell line, FluxOR thallium flux fluorescence; inhibition, % at 10 µM; 1,600 tested, 93% active; AID 588353;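 active = primary screen active, with duplicate mean exceeding buffer control mean plus 3 SD of buffer wells, cut at about 28% in these data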
CHO Tl flux – KCNQ1 inhibitor counter-screen hit in parental CHO cells; parental CHO-K1, FluxOR thallium flux fluorescence ratio; hits give low values; zero means no signal rise above baseline; 1,600 tested, 21% active; AID 588366; shares compounds with KCNQ1 inh; fluorescence ratio (Tl flux) at 10 µM;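 active = mean of duplicate thallium-flux fluorescence ratios in parental host cells more than 5 SD below the buffer control mean, cut at about 0.38 in these data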;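 note: ratio is peak minus minimum fluorescence divided by baseline fluorescence; actives read low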
KCNQ1 APC inh – human KCNQ1 inhibition validated by electrophysiology. KCNQ1-CHO cells, automated patch clamp current. AID 624120. shares compounds with KCNQ1 inh. calls only at 10 µM. 490 tested, 20% active;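 active = KCNQ1 current drop exceeding 3 SD of negative control wells, seen in both duplicate runs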;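 note: steady state current during a 2 s step from -80 to +40 mV; negative values mean current inhibition and positive values mean potentiation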
KCNQ2 inh – selectivity of KCNQ1 inhibitors: inhibition of rat KCNQ2 channel; shares compounds with KCNQ1 inh; KCNQ2 cells, FluxOR thallium flux fluorescence; inhibition, % at 10 µM; 1,600 tested, 71% active; AID 651746;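 active = mean percent inhibition of the KCNQ2 thallium signal more than 5 SD above the buffer-only control wells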;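 note: KCNQ2 expressed in CHO cells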
KCNQ1-KCNE1 inh – human KCNQ1/KCNE1 inhibition in KCNQ1 specificity screen | shares compounds with KCNQ1 inh | KCNQ1/KCNE1 cells, FluxOR thallium flux fluorescence | inhibition, % at 10 µM | 1,600 tested, 77% active | AID 652147;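 active = mean percent inhibition of duplicate wells above the buffer-only control mean plus 3 SD of those controls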
Hits are given with their value. Most compounds without a hit are left out; they make up all but 3.7% or so of the library.

Screening COc1ccc(CNC(=O)c2ccc3c(c2)N(C)CCS3)cc1 returned KCNQ1 inh inactive, hERG rescue inactive, KCNK3 inh inactive, Kir21 inh inactive, KCNQ1 act inactive and KCNK9 inh inactive.
Screening Cc1ccc2nc(/C(C#N)=C\c3ccc([N+](=O)[O-])o3)[nH]c2c1 returned KCNQ1 inh inactive, hERG rescue inactive, KCNK3 inh inactive, Kir21 inh inactive, KCNQ1 act inactive and KCNK9 inh inactive.
Screening S=C(NCc1ccco1)Nc1ccc(Oc2ccccc2)cc1 returned KCNQ1 inh 8, hERG rescue inactive, KCNK3 inh inactive, Kir21 inh inactive, KCNQ1 act inactive, KCNK9 inh inactive, KCNQ1 inh valid 45, CHO Tl flux inactive, KCNQ2 inh 59% and KCNQ1-KCNE1 inh 66%.
For CCC(C)Nc1nc(OC(C(F)(F)F)C(F)(F)F)nc(OC(C(F)(F)F)C(F)(F)F)n1 (centres undefined) the results were KCNQ1 inh 7, hERG rescue inactive, KCNK3 inh inactive, Kir21 inh inactive, KCNQ1 act inactive, KCNK9 inh inactive, KCNQ1 inh valid 92.0, CHO Tl flux inactive, KCNQ2 inh 102.3% and KCNQ1-KCNE1 inh 89.5%.
`Cc1ccc(S(=O)(=O)N(CC(=O)N=Nc2c(O)[nH]c3ccccc23)c2cccc(C)c2)cc1` gave KCNQ1 inh 7, hERG rescue inactive, KCNK3 inh inactive, Kir21 inh inactive, KCNQ1 act inactive, KCNK9 inh inactive, KCNQ1 inh valid 76, CHO Tl flux inactive, KCNQ2 inh 80% and KCNQ1-KCNE1 inh 130%.
For CCOC(=O)c1c(C)nc(C(Cl)(Cl)Cl)nc1N the results were KCNQ1 inh 8, hERG rescue inactive, KCNK3 inh inactive, Kir21 inh inactive, KCNQ1 act inactive, KCNK9 inh inactive, KCNQ1 inh valid 86, CHO Tl flux inactive, KCNQ2 inh inactive and KCNQ1-KCNE1 inh 88%.
For Cc1ccc(S(=O)(=O)/N=C(/Nc2ccc(F)cc2F)c2ccccc2)cc1 the results were KCNQ1 inh inactive, hERG rescue inactive, KCNK3 inh inactive, Kir21 inh inactive, KCNQ1 act inactive and KCNK9 inh inactive.
For Cc1ccc(S(=O)(=O)NC(CC(C)C)C(=O)NCC(C)(C)N2CCOCC2)cc1 (centres undefined) the results were KCNQ1 inh inactive, hERG rescue inactive, KCNK3 inh inactive, Kir21 inh inactive, KCNQ1 act inactive and KCNK9 inh inactive.
`CCN(CC)CCN1C(=O)C(=O)/C(=C(/O)c2ccc(S(=O)(=O)N3CCOCC3)cc2)C1c1ccc(C(C)(C)C)cc1` (centres undefined) gave KCNQ1 inh inactive, hERG rescue inactive, KCNK3 inh inactive, Kir21 inh inactive, KCNQ1 act inactive and KCNK9 inh inactive.
Screening CCOc1ccc2noc3c2c1C(=O)c1ccccc1-3 returned KCNQ1 inh 32, hERG rescue inactive, KCNK3 inh inactive, Kir21 inh inactive, KCNQ1 act inactive, KCNK9 inh inactive, KCNQ1 inh valid active, CHO Tl flux 0.018, KCNQ2 inh inactive and KCNQ1-KCNE1 inh inactive.
For O=C(c1cccc(N2C(=O)C3C4C=CC(C4)C3C2=O)c1)N1CCCc2ccccc21 (centres undefined) the results were KCNQ1 inh 10, hERG rescue inactive, KCNK3 inh inactive, Kir21 inh inactive, KCNQ1 act inactive, KCNK9 inh inactive, KCNQ1 inh valid inactive, CHO Tl flux inactive, KCNQ2 inh inactive and KCNQ1-KCNE1 inh 46%.
`CCOc1ccc(NC(=O)Nc2ccc3nsnc3c2)cc1` gave KCNQ1 inh 12, hERG rescue inactive, KCNK3 inh inactive, Kir21 inh inactive, KCNQ1 act inactive, KCNK9 inh inactive, KCNQ1 inh valid 27, CHO Tl flux inactive, KCNQ2 inh inactive and KCNQ1-KCNE1 inh inactive.
Screening O=C(Nc1ccccc1)C1C(c2ccccc2)C1(Cl)Cl (centres undefined) returned KCNQ1 inh 14, hERG rescue inactive, KCNK3 inh inactive, Kir21 inh inactive, KCNQ1 act inactive, KCNK9 inh inactive, KCNQ1 inh valid 102, CHO Tl flux inactive, KCNQ1 APC inh active, KCNQ2 inh 101% and KCNQ1-KCNE1 inh 136%.
For CC1CCCC(NC(=O)/C=C/c2c(F)cccc2Cl)C1C (centres undefined) the results were KCNQ1 inh inactive, hERG rescue inactive, KCNK3 inh inactive, Kir21 inh inactive, KCNQ1 act inactive and KCNK9 inh inactive.
For CCOc1ccc2[nH]c3c(NCC(C)C)ncnc3c2c1 the results were KCNQ1 inh 6, hERG rescue inactive, KCNK3 inh inactive, Kir21 inh inactive, KCNQ1 act inactive, KCNK9 inh inactive, KCNQ1 inh valid 69, CHO Tl flux inactive, KCNQ2 inh 94% and KCNQ1-KCNE1 inh 70%.
CC1(c2ccccc2)NC(=O)N(CC(=O)N2CCN(S(=O)(=O)c3c(F)cccc3F)CC2)C1=O (centres undefined) was read as KCNK3 inh inactive.
Cc1[nH]n(-c2ccccc2)c(=O)c1N=Nc1c(O)cc(S(=O)(=O)N(C)C)c2ccccc12 was read as KCNQ1 inh 10, hERG rescue inactive, KCNK3 inh inactive, Kir21 inh inactive, KCNQ1 act inactive, KCNK9 inh inactive, KCNQ1 inh valid 124, CHO Tl flux inactive, KCNQ1 APC inh inactive, KCNQ2 inh 72% and KCNQ1-KCNE1 inh inactive.
For COC(=O)c1ccc(N(CC(=O)NC2CCCCC2)C(=O)CNC(=O)c2ccco2)cc1 the results were KCNQ1 inh inactive, hERG rescue inactive, KCNK3 inh inactive, Kir21 inh inactive, KCNQ1 act inactive and KCNK9 inh inactive.
Screening COc1ccc(-c2cc(C(=O)N3CCN(c4ncccn4)CC3)c3ccccc3n2)cc1OC returned KCNK3 inh inactive.
Screening Cc1cccc(-c2nc(Nc3ccc(N4CCOCC4)cc3)c3ccccc3n2)c1 returned KCNQ1 inh 13, hERG rescue inactive, KCNK3 inh inactive, Kir21 inh inactive, KCNQ1 act inactive, KCNK9 inh inactive, KCNQ1 inh valid 108, CHO Tl flux inactive, KCNQ1 APC inh inactive, KCNQ2 inh 90% and KCNQ1-KCNE1 inh 148%.
For C(=N\NC(=Nc1ccccc1)c1ccccn1)/c1ccccn1 the results were KCNQ1 inh inactive, hERG rescue inactive, KCNK3 inh inactive, Kir21 inh inactive, KCNQ1 act inactive and KCNK9 inh inactive.
